MT stabilizer = microtubule stabilization, imaging screen; HeLa tubulin immunostaining HCS, 24 h; share of cells brighter than vehicle mean+2SD; % tubulin-high responders, % at 10 µM; hit rate 0.83% among 200,000; AID 2205;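 active = plate Z-score above 3 for both tubulin-high and condensed-nucleus cell shares, with cell loss under 80%, at 10 µM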;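 note: anti alpha tubulin signal scored within the nucleus-defined area of each cell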
APP transl inh = APP translation inhibition; SH-SY5Y APP 5'UTR-luciferase reporter, luminescence; hit rate 0.82% among 190,000; inhibition, % at 2 µM; AID 1285;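 active = inhibition above a set limit, derived from the sample mean plus 3 SD, cut at about 45% in these data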
Ba/F3 V617F tox = reduce viability of Ba/F3 cells dependent on JAK2V617F | Ba/F3 EpoR-JAK2V617F viability, ATP luminescence | inhibition, % at 5.6 µM | hit rate 1.1% among 220,000 | AID 1446;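 active = inhibition above the campaign mean plus 3 SD over all tested compounds, cut at about 24% in these data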;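 note: cytokine-independent growth of Ba/F3 cells driven by EpoR plus mutant JAK2; 0% = DMSO-treated cells and 100% = JAK inhibitor I control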
bCat nuc transl = alters nuclear translocation of beta-catenin in HeLa cells. immunofluorescence imaging. nuclear translocation activity, % at 5 µM. hit rate 0.3% among 190,000;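 active = nuclear translocation activity above 50% at 5 µM, with a well cell count of 50 or more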;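 note: per-cell ratio of nuclear to cytoplasmic median beta-catenin stain intensity; plate controls were DMSO negative control for no effect and GSK-3 inhibitor IX positive control for full effect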
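test system = HeLa cells, endogenous beta-catenin | dosing = single 5 µM dose plus 0.02–20 µM confirmation series | times = compound treatment 24 h, 37°C, 5% CO2 | technique = beta-catenin immunofluorescence imaging with DAPI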
BaF3 tox = counter-screen for JAK2V617F inhibitors: parental Ba/F3 viability inhibitors | inhibition, % at 5.6 µM | hit rate 1.1% among 220,000 | CellTiter-Glo ATP luminescence;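 active = inhibition above a per-campaign cutoff, the mean inhibition of all tested compounds plus 3 SD, cut at about 27% in these data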;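 note: 0% = DMSO wells and 100% = JAK Inhibitor I control wells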
IEC-6 cytotox = counter-screen for KLF5 inhibitors: cytotoxicity in IEC-6 cells; IEC-6 cytotoxicity, luminescence viability; inhibition, % at 5 µM; hit rate 0.78% among 290,000; in the data active = inhibition above about 22%;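 note: 0% = plate median of test compound wells and 100% = cytotoxic reference compound wells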
* marks the source's active call; other numbers are inactive results. Most compounds without a hit are left out; they make up all but 2.2% or so of the library.

What do the screens show for `CC12CC3(C)CC(C)(C1)CC(C(=O)NCCc1ccc(S(N)(=O)=O)cc1)(C2)C3`?
IEC-6 cytotox: 6.5

What do the screens show for `N=c1ccn(Cc2c(Cl)cccc2Cl)cc1`?
Ba/F3 V617F tox: 74.6*; bCat nuc transl: 1.2; BaF3 tox: 62.9*; IEC-6 cytotox: -8.5

How did COC(=O)COc1ccc(S(=O)(=O)Nc2cc([N+](=O)[O-])ccc2C)cc1 do in these assays?
MT stabilizer: 4.4; APP transl inh: -9.7; Ba/F3 V617F tox: 1.9; bCat nuc transl: -0.4; BaF3 tox: 5.2; IEC-6 cytotox: 1.7

How did O=C(Nc1nc(-c2ccc(-c3ccccc3)cc2)cs1)C1CCCO1 (centres undefined) do in these assays?
MT stabilizer: 42.1*; APP transl inh: -13.1; Ba/F3 V617F tox: 5.5; BaF3 tox: 7.7; IEC-6 cytotox: -1.0

How did COc1ccc(C)cc1NC(=O)c1nnn(Cc2cccc(C(F)(F)F)c2)c1N do in these assays?
MT stabilizer: 2.7; APP transl inh: 0.9; Ba/F3 V617F tox: 23.7*; bCat nuc transl: 1.1; BaF3 tox: 36.9*; IEC-6 cytotox: -3.5

What do the screens show for `O=C1N/C(=C/c2ccc(Br)cc2)C(O)=C1C=NCc1ccccc1`?
MT stabilizer: 12.1; APP transl inh: 58.8*; Ba/F3 V617F tox: -1.0; bCat nuc transl: -5.9; BaF3 tox: 5.7; IEC-6 cytotox: -1.1

Results for CCOC(=O)c1c(NC(=O)c2ccccc2N(C)S(=O)(=O)c2ccccc2)sc2c1CCCC2 ?
MT stabilizer: 12.6*; APP transl inh: -2.1; Ba/F3 V617F tox: 2.8; bCat nuc transl: 60.5*; BaF3 tox: 4.9; IEC-6 cytotox: 10.9

Results for CCSc1nnc([C@H](Cc2ccccc2)NC(=O)OC(C)(C)C)o1 ?
MT stabilizer: 1.6; APP transl inh: 14.1; Ba/F3 V617F tox: 0.5; bCat nuc transl: 0.1; BaF3 tox: 6.1; IEC-6 cytotox: -3.1

What do the screens show for `Cc1ccc2nc(N/C(=N/S(=O)(=O)c3ccc(F)cc3)c3ccccc3)sc2c1`?
MT stabilizer: 3.8; APP transl inh: -31.7; Ba/F3 V617F tox: -2.9; bCat nuc transl: -2.6; BaF3 tox: 5.1; IEC-6 cytotox: -1.3

How did CS(=O)(=O)Nc1ccc(C(=O)N2CC(=O)Nc3ccccc32)cc1 do in these assays?
IEC-6 cytotox: 1.3

Results for CCCc1[nH]n(-c2ccc(F)cc2)c(=O)c1C=Nc1cccc(F)c1 ?
MT stabilizer: 17.0*; APP transl inh: 34.1; Ba/F3 V617F tox: -2.1; bCat nuc transl: 36.0; BaF3 tox: 3.0; IEC-6 cytotox: -5.7

How did COCCNc1nc(N)c([N+](=O)[O-])c(NC2CCCCC2)n1 do in these assays?
IEC-6 cytotox: 0.5

Results for COCCN(Cc1nc(-c2ccc(-c3ccccc3)cc2)oc1C)C(C)C ?
IEC-6 cytotox: -6.6

Results for CCOc1cc(/C=C(/C#N)C(=O)Nc2ccc(O)cc2)cc(Br)c1O ?
MT stabilizer: 18.4; APP transl inh: -3.6; Ba/F3 V617F tox: 2.8; bCat nuc transl: 62.1*; BaF3 tox: 0.2; IEC-6 cytotox: 2.4

Results for O=C(CCl)Nc1cccc(-c2cnc3ccccc3n2)c1 ?
MT stabilizer: 10.4; Ba/F3 V617F tox: 73.4*; bCat nuc transl: 1.9; BaF3 tox: 38.8*; IEC-6 cytotox: 8.1

Results for CCOc1cc(-c2cc(-c3ccc(C)o3)nc(N)c2C#N)ccc1O ?
MT stabilizer: 21.0; APP transl inh: 12.0; Ba/F3 V617F tox: -0.5; bCat nuc transl: 54.9*; BaF3 tox: 4.5; IEC-6 cytotox: 6.1

How did COC(=O)CCC(=O)c1oc2ccc(OC)cc2c1N do in these assays?
MT stabilizer: 3.2; APP transl inh: 64.1*; Ba/F3 V617F tox: -1.0; bCat nuc transl: -4.2; BaF3 tox: 2.8; IEC-6 cytotox: -0.9

What do the screens show for `COc1cccc2nc3cc(C)c(C)cc3nc12`?
Ba/F3 V617F tox: 29.2*; bCat nuc transl: -1.9; BaF3 tox: 29.0*; IEC-6 cytotox: 14.1

Results for CCCCN1CC(=O)N2[C@H](c3ccc(Cl)cc3)[C@@H]3C(=O)N(CC)C(=O)[C@@H]3[C@]2(C)C1=O ?
IEC-6 cytotox: 2.1

How did O=S(=O)(c1ccc2c(c1)OCCO2)N1CCN(c2ncnc3sccc23)CC1 do in these assays?
MT stabilizer: 4.6; APP transl inh: -0.6; Ba/F3 V617F tox: 43.5*; bCat nuc transl: -2.3; BaF3 tox: 78.3*; IEC-6 cytotox: 8.8

How did CCOc1cc(C2C(C#N)=C(N)OC(C)=C2C(C)=O)c(Br)c(Br)c1OC(C)C (centres undefined) do in these assays?
MT stabilizer: 4.8; APP transl inh: 65.9*; Ba/F3 V617F tox: 0.4; bCat nuc transl: 0.5; BaF3 tox: 5.1; IEC-6 cytotox: 4.0

Results for COc1ccc(NC(=O)CC(C)n2ccnc2)cc1 (centres undefined) ?
IEC-6 cytotox: -4.5

What do the screens show for `O=c1oc(-c2ccccc2)nc2ccsc12`?
MT stabilizer: 1.6; Ba/F3 V617F tox: 4.0; bCat nuc transl: -3.4; BaF3 tox: 39.3*; IEC-6 cytotox: 3.9

What do the screens show for `O=C1CCCC2=C1C(c1cccs1)Nc1ccc3ncccc3c12` (centres undefined)?
MT stabilizer: 4.4; APP transl inh: 5.6; Ba/F3 V617F tox: 1.9; bCat nuc transl: 1.2; BaF3 tox: 2.2; IEC-6 cytotox: 1.5

What do the screens show for `CC[N+]1=C(C)C(C)(C)c2cc(C)ccc21`?
MT stabilizer: 6.2; APP transl inh: 6.1; Ba/F3 V617F tox: 64.5*; bCat nuc transl: 3.9; BaF3 tox: 72.2*; IEC-6 cytotox: 12.9

Results for Cc1ccc(N2CCN(S(=O)(=O)c3ccc4c(c3)NC(=O)C(C)C(=O)N4)CC2C)cc1 (centres undefined) ?
IEC-6 cytotox: 17.2

What do the screens show for `CN(C)c1ccc(/C=N/N2CCN(c3ccccn3)CC2)cc1`?
Ba/F3 V617F tox: 34.7*; bCat nuc transl: -0.1; BaF3 tox: 56.5*; IEC-6 cytotox: 2.1

What do the screens show for `CCOCCCNC(=O)c1c(N)n(-c2ccc3c(c2)OCO3)c2nc3ccccc3nc12`?
Ba/F3 V617F tox: 35.7*; bCat nuc transl: -0.7; BaF3 tox: 59.9*; IEC-6 cytotox: 21.5

What do the screens show for `O=C(c1ccc(Cl)cc1)c1cc([N+](=O)[O-])ccc1N1CCOCC1`?
MT stabilizer: 9.8; APP transl inh: 92.9*; Ba/F3 V617F tox: 72.5*; bCat nuc transl: 47.6; BaF3 tox: 74.2*; IEC-6 cytotox: 3.5

What do the screens show for `COc1cccc(CSc2nc3ccccc3cc2C=O)c1`?
MT stabilizer: 13.7; APP transl inh: 89.2*; Ba/F3 V617F tox: 50.1*; bCat nuc transl: 2.3; BaF3 tox: 35.6*; IEC-6 cytotox: 7.2

How did COCCCn1c(=O)c2ccccc2n(Cc2cc(C(=O)OC)ccc2OC)c1=O do in these assays?
IEC-6 cytotox: 2.4
